Consider 70 compounds from ChEMBL document CHEMBL1135145, “Synthesis and bioactivities of novel 4,5,6,7-tetrahydrothieno[2,3-c]pyridines as inhibitors of tumor necrosis factor-alpha (TNF-alpha) production” (Bioorg Med Chem Lett, 2002).

Bounds are passed on as bounds.

For one assay, the system named is Rattus norvegicus. Description: Compound was evaluated in vivo for the inhibition of LPS-stimulated serum TNF-alpha production in rat after oral administration at a dose 50 mg/kg. It counts as functional. The method in brief: (§1)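 Male SD rats, 6 weeks old, given compound orally as a suspension in 0.5% CMC. LPS (E. coli B055:B5, 0.1 mg/kg) injected iv 1 h after dosing. Animals killed and bled 90 min later. Serum TNF-α measured by ELISA. ED50 derived from TNF-α yield relative to LPS controls without compound.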
A word on the inhibition in vivo: it is the relative decrease from the control value, in per cent. Read a low inhibition in vivo as a weak effect. The compound `CC(=O)N1CCc2c(sc(NC(=O)C3CC3)c2C(=O)c2ccccc2)C1` showed an inhibition in vivo at 50 mg/kg of 34.1%.
In the case of `CC(=O)N1CCc2c(sc(NC(=O)C(C)C)c2C(=O)c2ccccc2)C1`, the inhibition in vivo at 50 mg/kg worked out at 35%.
For `CCOC(=O)c1c(NC(=O)C(C)C)sc2c1CCN(C(C)=O)C2`, the inhibition in vivo at 50 mg/kg was 49.1%.
Take `CC(=O)N1CCc2c(sc(NC(=O)C(C)C)c2C(=O)c2ccccc2C)C1`: testing at 50 mg/kg gave an inhibition in vivo of 3.9%.
Compound `CC(=O)N1CCc2c(sc(NC(=O)C(C)C)c2C(=O)c2ccccc2Cl)C1` came in with an inhibition in vivo at 50 mg/kg of 2.4%.
Take `CC(=O)N1CCc2c(sc(NC(=O)C3CC3)c2C(=O)c2ccccc2Cl)C1`: the inhibition in vivo at 50 mg/kg came to 35%.
Turning to `CC(=O)N1CCc2c(sc(NC(=O)C3CC3)c2C(=O)c2ccccc2C)C1`, the inhibition in vivo at 50 mg/kg stood at 58.6%.
With `CC(=O)c1c(NC(=O)C2CC2)sc2c1CCN(C(C)=O)C2`, 50 mg/kg produced 31.3% inhibition in vivo.
`CC(=O)c1c(NC(=O)C(C)C)sc2c1CCN(C(C)=O)C2` registered an inhibition in vivo at 50 mg/kg of 22.7%.
Consider `CCOC(=O)c1c(NC(=O)C2CC2)sc2c1CCN(C(C)=O)C2`, for which the inhibition in vivo at 50 mg/kg is 64.2%.

For the next assay, the species on record is Rattus norvegicus. Briefly: In vitro inhibition of lipopolysaccharide stimulated tumor necrosis factor-alpha production in rat whole blood. It counts as functional. The method in brief:
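Rat whole blood diluted to 50% in RPMI-1640 containing streptomycin and penicillin. Compound in DMSO, or DMSO vehicle, preincubated for 30 min at 37 °C in 5% CO2. Stimulated with 10 µg/mL LPS (E. coli B055:B5) and incubated 4 h under the same conditions. IC50 taken for inhibition of TNF-α production.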
What is called IC50 is the concentration needed to halve the response being measured. Compound `CC(=O)N1CCc2c(sc(NC(=O)C3CC3)c2C(=O)c2ccccc2)C1` had an IC50 of 3 µM.
The same measure, in the same setting: then `CC(=O)N1CCc2c(sc(N(CC(C)C)CC(C)C)c2C(=O)c2ccccc2Cl)C1`, with 30 µM.
Still for that read-out and setting: to `CC(=O)Nc1sc2c(c1C(=O)c1ccccc1Cl)CCN(C(C)=O)C2` belongs 9.5 µM; to `Nc1sc2c(c1C(=O)c1ccccc1Cl)CCNC2`, over 100 µM.
Still for that read-out and setting: to `CC(=O)N1CCc2c(sc(N(CC3CCCCC3)CC3CCCCC3)c2C(=O)c2ccccc2Cl)C1` belongs 100 µM.
In turn, `CC(=O)N1CCc2c(sc(NC(=O)C(C)C)c2C(=O)c2cccc(Cl)c2)C1` gave an IC50 of 7.6 µM.
Consider `CC(=O)N1CCc2c(sc(NC(=O)c3ccccc3)c2C(=O)c2ccccc2Cl)C1`, for which the IC50 stood at 46 µM.
The same measure, in the same setting: to `C[C@@H]1C[C@H]2[C@@H]3CCC4=CC(=O)C=C[C@]4(C)[C@@]3(F)[C@@H](O)C[C@]2(C)[C@@]1(O)C(=O)CO` [DEXAMETHASONE] belongs 0.02 µM; to `CC(=O)N1CCc2c(sc(N)c2C(=O)c2ccccc2Cl)C1`, 72 µM; to `COc1cccc(OC)c1C(=O)c1c(NC(C)=O)sc2c1CCN(C(C)=O)C2`, 88 µM.
In the case of `O=C(Nc1sc2c(c1C(=O)c1ccccc1Cl)CCN(Cc1ccccc1)C2)c1cccnc1`, the IC50 was 7.1 µM.
Regarding `CC(=O)N1CCc2c(sc(NC(=O)C(C)N)c2C(=O)c2ccccc2Cl)C1` (configuration not stated), it took 8 µM to reach half-maximal inhibition (IC50).
In turn, `CC(=O)N1CCc2c(sc(NC(=O)C3CC3)c2C(=O)c2cccc(Cl)c2)C1` returned an IC50 of 20 µM.
Compound `CC(=O)N1CCc2c(sc(NC(=O)CCl)c2C(=O)c2ccccc2Cl)C1` returned an IC50 of over 100 µM.
Take `O=C(Nc1sc2c(c1C(=O)c1ccccc1Cl)CCN(C(=O)C1CC1)C2)c1cccnc1`: half-maximal inhibition (IC50) required 3.9 µM.
Take `CC(=O)N1CCc2c(sc(NC(=O)C(C)(C)C)c2C(O)c2ccccc2Cl)C1` (configuration not stated): the IC50 is 19 µM.
Take `CC(=O)N1CCc2c(sc(NC(=O)c3ccccc3)c2C(=O)c2ccccc2)C1`: half-maximal inhibition (IC50) required 48 µM.
For the compound `O=C(c1ccccc1Cl)c1c(N(CC2CCCCC2)CC2CCCCC2)sc2c1CCN(C(=O)C1CC1)C2`, the IC50 is over 100 µM.
In turn, `CCN1CCc2c(sc(N(CC)C(=O)C(C)C)c2C(=O)c2ccccc2Cl)C1` gave an IC50 of 10 µM.
Take `CC(=O)N1CCc2c(sc(NC(=O)c3ccncc3)c2C(=O)c2ccccc2Cl)C1`: the IC50 stood at 21 µM.
On the same count and under the same terms, to `CC(=O)N1CCc2c(sc(NC(=O)C(C)(C)C)c2Cc2ccccc2Cl)C1` belongs 29 µM; to `CC(=O)N1CCc2c(sc(NC(=O)CCc3ccccc3)c2C(=O)c2ccccc2Cl)C1`, over 100 µM.
`O=C(Nc1sc2c(c1C(=O)c1ccccc1Cl)CCN(C(=O)C1CC1)C2)c1ccccc1` registered an IC50 of over 100 µM.
`CC(=O)N1CCc2c(sc(NC(=O)C(C)C)c2C(=O)c2ccc(Cl)cc2)C1` registered an IC50 of over 100 µM.
`CC(=O)N1CCc2c(sc(NC(=O)C(C)C)c2C(=O)c2ccccc2)C1` registered a 50% inhibitory concentration (IC50) of 3 µM.
The compound `CCN1CCc2c(sc(NC(=O)C(C)C)c2C(O)c2ccccc2Cl)C1` (configuration not stated) came in with an IC50 of 100 µM.
The compound `CC(C)C(=O)Nc1sc2c(c1C(=O)c1ccccc1Cl)CCN(Cc1ccccc1)C2` registered an IC50 of 5 µM.
Same read-out and setting: then `CCOC(=O)c1c(NC(=O)C(C)C)sc2c1CCN(C(C)=O)C2`, with 22 µM; and `CC(C)C(=O)Nc1sc2c(c1C(=O)c1ccccc1Cl)CCN(C)C2`, with 2 µM.
Take `CC(=O)N1CCc2c(sc(NC(=O)C(C)C)c2C(=O)c2ccccc2C)C1`: the midpoint of inhibition, the IC50, lay at 3.9 µM.
On the same count and under the same terms, then `CCN1CCc2c(sc(NC(=O)C(C)C)c2C(=O)c2ccc3c(c2)OCO3)C1`, with 78 µM; and `CC(=O)N1CCc2c(C(=O)c3ccccc3Cl)csc2C1`, with 38 µM; and `CC(=O)N1CCc2c(sc(NC(=O)c3cccnc3)c2C(=O)c2ccccc2Cl)C1`, with 12 µM.
Turning to `CC(C)CN(CC(C)C)c1sc2c(c1C(=O)c1ccccc1Cl)CCN(C(=O)C1CC1)C2`, the IC50 was over 100 µM.
Compound `CC(=O)CCCCn1c(=O)c2c(ncn2C)n(C)c1=O` [PENTOXIFYLLINE] returned an IC50 of 40 µM.
`CCCCCCC(=O)Nc1sc2c(c1C(=O)c1ccccc1Cl)CCN(C(C)=O)C2` registered an IC50 of over 100 µM.
The compound `CC(=O)N1CCc2c(sc(NC(=O)C(C)C)c2C(=O)c2ccccc2Cl)C1` yielded an IC50 of 2.6 µM.
Compound `COc1ccc(C(=O)c2c(NC(C)=O)sc3c2CCN(C(C)=O)C3)cc1` showed an IC50 of 26 µM.
`CC(=O)N1CCc2c(sc(NC(=O)C3CC3)c2C(=O)c2ccccc2Cl)C1` came in with an IC50 of 3 µM.
Compound `CC(=O)N1CCc2c(sc(NC(=O)C3CC3)c2C(=O)c2ccccc2C)C1` gave an IC50 of 2.9 µM.
The same measure, in the same setting: to `CC(=O)N1CCc2c(sc(NC(=O)c3ccc(F)cc3)c2C(=O)c2ccccc2Cl)C1` belongs 100 µM; to `CC(=O)N1CCc2c(sc(N(C)C(=O)C(C)C)c2C(=O)c2ccccc2Cl)C1`, 33 µM; to `CC(=O)c1c(NC(=O)C2CC2)sc2c1CCN(C(C)=O)C2`, 28 µM.
For `CC(=O)N1CCc2c(sc(NC(=O)C(C)(C)C)c2C(=O)c2ccccc2Cl)C1`, 3.4 µM corresponded to half-maximal inhibition (IC50).
`CCN(CC)C(=O)Nc1sc2c(c1C(=O)c1ccccc1Cl)CCN(C(C)=O)C2`: the IC50 was 0.51 µM.
On the same count and under the same terms, then `CCOC(=O)c1c(NC(=O)c2cccnc2)sc2c1CCN(C(C)=O)C2`, with 22 µM.
Regarding `CC(=O)c1c(NC(=O)C(C)C)sc2c1CCN(C(C)=O)C2`, the concentration for half-maximal inhibition (IC50) is 35 µM.
On to `CC(=O)N1CCc2c(sc(NC(=O)C3CCC3)c2C(=O)c2ccccc2Cl)C1`, for which the IC50 was determined as 2.9 µM.
Still for that read-out and setting: to `O=C(Nc1sc2c(c1C(=O)c1ccccc1Cl)CCN(Cc1ccccc1)C2)c1ccccc1` belongs over 100 µM; to `CC(=O)N1CCc2c(sc(NC(=O)c3cccnc3)c2C(=O)c2ccccc2)C1`, 14 µM; to `CCN(CC)C(=O)N(C)c1sc2c(c1C(=O)c1ccccc1Cl)CCN(C(C)=O)C2`, 10 µM.
Consider `O=C(c1ccccc1Cl)c1c(NC(=O)C2CC2)sc2c1CCN(Cc1ccccc1)C2`, for which the IC50 is 6.5 µM.
Still for that read-out and setting: then `CC(=O)N1CCc2c(sc(NC(=O)c3cccnc3)c2C(=O)c2cccc(Cl)c2)C1`, with 36 µM; and `CCOC(=O)c1c(NC(=O)C2CC2)sc2c1CCN(C(C)=O)C2`, with 10 µM; and `CCC(=O)Nc1sc2c(c1C(=O)c1ccccc1Cl)CCN(C(C)=O)C2`, with 15 µM.
The compound `CC(C)C(=O)Nc1sc2c(c1C(=O)c1ccccc1Cl)CCNC2` came in with an IC50 of 4 µM.
With `CCc1c(NC(=O)C(C)C)sc2c1CCN(C(C)=O)C2`, the IC50 turned out to be 23 µM.
For `CC(=O)N1CCc2c(sc(NC(=O)C(C)C)c2C(C)O)C1` (configuration not stated), the IC50 was 38 µM.
`CCN1CCc2c(sc(NC(=O)C(C)C)c2C(=O)c2ccccc2Cl)C1`: the IC50 came to 0.92 µM.
Compound `CC(=O)N1CCc2c(sc(NC(=O)C3CCCCC3)c2C(=O)c2ccccc2Cl)C1` showed an IC50 of 39 µM.
`CC(C)C(=O)Nc1sc2c(c1C(=O)c1ccccc1Cl)CCN(C(=O)C1CC1)C2` came in with an IC50 of 2.6 µM.
Turning to `CC(=O)N1CCc2c(sc(N(C)C(=O)C3CC3)c2C(=O)c2ccccc2Cl)C1`, it took 74 µM to reach half-maximal inhibition (IC50).
The compound `CC(=O)N1CCc2c(sc(NC(=O)/C=C/c3ccccc3)c2C(=O)c2ccccc2Cl)C1` came in with an IC50 of over 100 µM.
Take `CCN(CC)C(=O)Nc1sc2c(c1C(=O)c1c(OC)cccc1OC)CCN(C(C)=O)C2`: the IC50 was 3.8 µM.
As for `CC(=O)N1CCc2c(sc(NC(=O)C(C)Cl)c2C(=O)c2ccccc2Cl)C1` (configuration not stated), the IC50 came out at 12 µM.
In turn, `CC(=O)N1CCc2c(sc(NC(=O)C(C)Br)c2C(=O)c2ccccc2Cl)C1` (configuration not stated) gave an IC50 of 6 µM.
`CN1CCc2c(sc(NC(=O)C3CC3)c2C(=O)c2ccccc2Cl)C1` returned an IC50 of 1.3 µM.
The compound `COc1ccc(C(=O)c2c(NC(C)=O)sc3c2CCN(C(C)=O)C3)cc1OC` came in with an IC50 of 46 µM.
For `O=C(c1ccccc1Cl)c1c(NC(=O)C2CC2)sc2c1CCN(C(=O)C1CC1)C2`, the IC50 was determined as 0.9 µM.
For the compound `CCNC(=O)Nc1sc2c(c1C(=O)c1ccccc1Cl)CCN(C(C)=O)C2`, the midpoint of inhibition, the IC50, lay at 10 µM.

The subject of a further assay is Rattus norvegicus. Description: Compound was evaluated in vivo for the inhibition of LPS-stimulated serum TNF-alpha production in rat after oral administration of the compound. The format is functional. An outline of the steps:
as §1
What is called ED50 is the midpoint of the dose-response relation. For the compound `C[C@@H]1C[C@H]2[C@@H]3CCC4=CC(=O)C=C[C@]4(C)[C@@]3(F)[C@@H](O)C[C@]2(C)[C@@]1(O)C(=O)CO` [DEXAMETHASONE], the ED50 stood at 0.12 mg/kg.

A further assay deals with Rattus norvegicus. Description: Compound was evaluated in vivo for the inhibition of LPS-stimulated serum TNF-alpha production in rat after oral administration at a dose 100 mg/kg. It counts as functional. The method in brief: as §1
Consider `CC(=O)CCCCn1c(=O)c2c(ncn2C)n(C)c1=O` [PENTOXIFYLLINE], for which the inhibition in vivo at 100 mg/kg is 74.4%.
